Holding throughout (type): ADME, organism-based
Series [1] in a line: Ratio of drug level in cerebrospinal fluid to Serum of pediatric patient with gram-negative bacterial infection at 4.8 mg/kg/day, iv administered every 8 hrs for 7 days by LS/MS/MS analysis. Also noted: route intravenous. The conditions noted are these: human, csf. A digest of the protocol: (§1)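 Percentages are the ratio of mean CSF concentration to mean serum concentration from paired samples. Blood was drawn immediately before and 30 min after the 20-min IV CMS infusion (every 8 h); CSF came from EVD systems concurrently. Both were measured by LC-MS-MS, for colistin directly and for CMS after acid hydrolysis. Pairs were repeated on two days.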

Series [2] in a line: Ratio of drug level in cerebrospinal fluid to Serum of pediatric patient with gram-negative bacterial infection assessed as Colistin level at 18 mg/kg/day, iv administered every 8 hrs for 42 days by LS/MS/MS analysis. Details: route intravenous. The following applies: human, csf. The method in brief: as §1
Series [3] is described as follows: Drug level in pediatric patient cerebrospinal fluid with gram-negative bacterial infection at 18 mg/kg/day, iv administered every 8 hrs for 42 days measured after 30 mins by LS/MS/MS analysis. The conditions noted are these: human, in vivo, 0.5 h. Details: route intravenous. The method in brief: (§2)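 CMS was given by 20-min IV infusion in saline every 8 h, and CSF was taken from EVD systems after the end of infusion. The CSF–serum 1:1 mix was treated with 1 M H2SO4 for 15–20 min, then 1 M NaOH, then acetonitrile with 0.1% TFA. CMS was calculated as colistin after hydrolysis minus colistin before hydrolysis, by LC-MS-MS, with CMS controls of 0.25–18.5 μg/ml. Values are means of two days; course 1 was sampled once.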

Series [4] relates to Serum. The series can be described thus: Drug level in pediatric patient serum with gram-negative bacterial infection at 18 mg/kg/day, iv administered every 8 hrs for 42 days measured after 30 mins by LS/MS/MS analysis. Details: route intravenous. The following applies: human, in vivo, 0.5 h. The method in brief: (§3)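 Serum was taken 30 min after the end of the 20-min IV CMS infusion (every 8 h) and stored at −80°C. It underwent acid hydrolysis with 1 M H2SO4 for 15–20 min, neutralisation with 1 M NaOH, and precipitation with acetonitrile containing 0.1% TFA. LC-MS-MS colistin before hydrolysis was subtracted from colistin after hydrolysis to give CMS. Values are means of two days.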

In series [5] the test system is Serum. Description: Drug level in pediatric patient serum with gram-negative bacterial infection assessed as Colistin level at 16 mg/kg/day, iv administered every 8 hrs for 51 days measured after 30 mins by LS/MS/MS analysis. Also noted: route intravenous. The following applies: human, in vivo, 0.5 h. The method in brief: (§4)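 Blood was drawn 30 min after the end of the 20-min IV CMS infusion, given every 8 h. Serum was separated by centrifugation, stored at −80°C, and assayed by LC-MS-MS for colistin A plus B (interday CV <4.4%, accuracy within ±1.9%). Values are means of two sampling days; course 1 was sampled once.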

Series [6] in a line: Drug level in pediatric patient cerebrospinal fluid with gram-negative bacterial infection assessed as Colistin level at 10.4 mg/kg/day, iv administered every 8 hrs for 46 days measured after 30 mins by LS/MS/MS analysis. Also noted: route intravenous. The conditions noted are these: human, in vivo, 0.5 h. The method in brief: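 Children (1 month to 14 years) received CMS in 30 to 50 ml normal saline by 20-min IV infusion every 8 h. CSF was taken from EVD systems alongside blood, after the end of infusion, and stored at −80°C. It was diluted 1:1 with serum, protein-precipitated, and analysed by LC-MS-MS for colistin A plus B against standards in pH 7.4 phosphate-buffered artificial-CSF Ringer with serum. Values are means of two days; course 1 was sampled once.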

The subject of series [7] is Serum. The series can be described thus: Drug level in pediatric patient serum with gram-negative bacterial infection assessed as Colistin level at 4.8 mg/kg/day, iv administered every 8 hrs for 7 days measured after 30 mins by LS/MS/MS analysis. Details: route intravenous. The following applies: human, in vivo, 0.5 h. The method in brief:
as §4

The nature of series [8]: Ratio of drug level in cerebrospinal fluid to Serum of pediatric patient with gram-negative bacterial infection before initiation of 18 mg/kg/day, iv administered every 8 hrs for 42 days by LS/MS/MS analysis. Details: route intravenous. The following applies: human, csf. A digest of the protocol:
as §1

In series [9] the test system is Serum. The series can be described thus: Drug level in pediatric patient serum with gram-negative bacterial infection at 4.8 mg/kg/day, iv administered every 8 hrs for 7 days measured after 30 mins by LS/MS/MS analysis. Details: route intravenous. The conditions noted are these: human, in vivo, 0.5 h. A digest of the protocol:
as §3

A short description of series [10]: Drug level in pediatric patient cerebrospinal fluid with gram-negative bacterial infection before initiation of 16 mg/kg/day, iv administered every 8 hrs for 51 days by LS/MS/MS analysis. Details: route intravenous. The following applies: human, in vivo. The method in brief: (§5)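 Trough sampling: blood was drawn immediately before the 20-min IV CMS infusion (every 8 h), and CSF was taken from EVD systems within 1 h before infusion. Samples were stored at −80°C and analysed by LC-MS-MS for colistin, and for CMS via acid hydrolysis with subtraction. CSF was diluted 1:1 with serum. Values are means of two days.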

A short description of series [11]: Drug level in pediatric patient cerebrospinal fluid with gram-negative bacterial infection before initiation of 18 mg/kg/day, iv administered every 8 hrs for 42 days by LS/MS/MS analysis. Details: route intravenous. The following applies: human, in vivo. A digest of the protocol:
as §5

Series [12] in a line: Ratio of drug level in cerebrospinal fluid to Serum of pediatric patient with gram-negative bacterial infection at 16 mg/kg/day, iv administered every 8 hrs for 51 days by LS/MS/MS analysis. Also noted: route intravenous. The conditions noted are these: human, csf. A digest of the protocol: as §1
Series [13] in a line: Drug level in pediatric patient cerebrospinal fluid with gram-negative bacterial infection at 16 mg/kg/day, iv administered every 8 hrs for 51 days measured after 30 mins by LS/MS/MS analysis. Also noted: route intravenous. The conditions noted are these: human, in vivo, 0.5 h. A digest of the protocol: as §2
The subject of series [14] is Serum. Description: Drug level in pediatric patient serum with gram-negative bacterial infection at 16 mg/kg/day, iv administered every 8 hrs for 51 days measured after 30 mins by LS/MS/MS analysis. Also noted: route intravenous. The conditions noted are these: human, in vivo, 0.5 h. A digest of the protocol: as §3
A short description of series [15]: Drug level in pediatric patient cerebrospinal fluid with gram-negative bacterial infection at 10.4 mg/kg/day, iv administered every 8 hrs for 46 days measured after 30 mins by LS/MS/MS analysis. Also noted: route intravenous. The conditions noted are these: human, in vivo, 0.5 h. The method in brief: as §2
Series [16] in a line: Ratio of drug level in cerebrospinal fluid to Serum of pediatric patient with gram-negative bacterial infection assessed as Colistin level at16 mg/kg/day, iv administered every 8 hrs for 93 days by LS/MS/MS analysis. The following applies: human, csf. A digest of the protocol:
as §1

Series [17] concerns Serum. The series can be described thus: Drug level in pediatric patient serum with gram-negative bacterial infection before initiation of 4.8 mg/kg/day, iv administered every 8 hrs for 7 days by LS/MS/MS analysis. Details: route intravenous. The conditions noted are these: human, in vivo. A digest of the protocol: as §5
For series [18], the system named is Serum. The series can be described thus: Drug level in pediatric patient serum with gram-negative bacterial infection at 10.4 mg/kg/day, iv administered every 8 hrs for 46 days measured after 30 mins by LS/MS/MS analysis. Also noted: route intravenous. The conditions noted are these: human, in vivo, 0.5 h. The method in brief:
as §3

Series [19] in a line: Ratio of drug level in cerebrospinal fluid to Serum of pediatric patient with gram-negative bacterial infection before initiation of 4.8 mg/kg/day, iv administered every 8 hrs for 7 days by LS/MS/MS analysis. The following applies: human, csf. Also noted: route intravenous. A digest of the protocol: as §1
A short description of series [20]: Ratio of drug level in cerebrospinal fluid to Serum of pediatric patient with gram-negative bacterial infection assessed as Colistin level at 16 mg/kg/day, iv administered every 8 hrs for 51 days by LS/MS/MS analysis. Also noted: route intravenous. The following applies: human, csf. A digest of the protocol:
as §1

Series [21] relates to Serum. Description: Drug level in pediatric patient serum with gram-negative bacterial infection at 16 mg/kg/day, iv administered every 8 hrs for 93 days measured after 30 mins by LS/MS/MS analysis. Details: route intravenous. The following applies: human, in vivo, 0.5 h. A digest of the protocol:
as §3

The test system of series [22] is Serum. The series can be described thus: Drug level in pediatric patient serum with gram-negative bacterial infection assessed as Colistin level at 10.4 mg/kg/day, iv administered every 8 hrs for 46 days measured after 30 mins by LS/MS/MS analysis. Details: route intravenous. The following applies: human, in vivo, 0.5 h. A digest of the protocol:
as §4

The subject of series [23] is Serum. Description: Drug level in pediatric patient serum with gram-negative bacterial infection assessed as Colistin level at 16 mg/kg/day, iv administered every 8 hrs for 93 days measured after 30 mins by LS/MS/MS analysis. Details: route intravenous. The conditions noted are these: human, in vivo, 0.5 h. A digest of the protocol:
as §4

This note sets out measurements from ChEMBL document CHEMBL1671711, “Serum and cerebrospinal fluid levels of colistin in pediatric patients” (Antimicrob Agents Chemother, 2010).

Regarding COLISTIN, the Ratio in [1] was determined as 2%; in series [2], 3.2%; in [8], 0.6%; in series [12], 0.9%; in series [16], 34.8%; in series [19], 20.6%. Besides, the Ratio in series [20] was found to be 7.2%. For the same sequence, the Drug uptake in series [3] turned out to be 0.03 µg/mL; in series [4] it was 7.98 µg/mL; in series [5], 1.6 µg/mL; in series [6], 0.05 µg/mL; in series [7], 0.29 µg/mL; in [9], 2.86 µg/mL. In addition, the Drug uptake in [10] was found to be 0.09 µg/mL; in series [11], 0.04 µg/mL; in series [13] it was 0.09 µg/mL; in series [14], 9.89 µg/mL; in series [15], 0.02 µg/mL; in [17] it was 0.28 µg/mL. The Drug uptake came out at 7.9 µg/mL in [18], 8.41 µg/mL in series [21], 1.46 µg/mL in [22] and 1.33 µg/mL in series [23].
